# The list is not random: actives were taken first. Their share in the collection is about 3.3%.
# NRP1-CendR mod: alters CendR peptide binding to human NRP-1. FAM-RPARPAR peptide binding to NRP-1, fluorescence polarization. inhibition, % at 25 µM. 0.85% of 360,000 active. AID 602438;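 active = inhibition or corrected inhibition above about 18%, plus a signal ratio from 0.5 to 1.5, limit read from the data, passing the limit was not always enough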
# Granule exo inh: blocks lytic granule exocytosis. TALL-104 LAMP-1 surface exposure, flow cytometry; cells stimulated with thapsigargin and PMA. inhibition, % at 10 µM. 0.66% of 360,000 active. AID 651702;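 active = inhibition above about 55%, limit read from the data; inconclusive = no clear call, values can overlap the other calls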
# Arrestin-AP2 inh: blocks beta-arrestin peptide binding to AP2 adaptin | AID 504490 | FITC-arrestin peptide / GST-AP2 beads, flow cytometry; AP2 beta2 appendage carries R879A mutation | 0.31% of 340,000 active | inhibition, % at 10 µM;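 active = inhibition above a set limit, near 3 SD of compounds lacking own fluorescence, cut at about 54% in these data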;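 note: plate controls were DMSO wells for no effect and 5 µM unlabelled arrestin peptide for full effect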
#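 System: GST-AP2 R879A glutathione beads | Also added: FITC-arrestin peptide, 50 nM | Times: 12 min plus 1 h, RT | Signal: Bead flow cytometry, FITC channel | Buffer or medium: PBS with 0.05% Tween 20 and 0.1% BSA | Read-out basis: Percent drop in bead-associated FITC signal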
# ABCB6 inh 2: human ABCB6 transporter inhibition; Q9NP58; K562-ABCB6 porphyrin accumulation, flow cytometry, 1 h; hits give low values; fluorescence ratio to DMSO, % at 10 µM; 0.19% of 360,000 active;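 active = fluorescence ratio to DMSO below 75%, the collection mean minus 3 SD; inconclusive = too few cells collected in the well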;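 note: signal is porphyrin accumulated inside mitochondria; 100% equals median channel fluorescence of DMSO control wells; lower ratio means ABCB6 inhibition with less porphyrin fluorescence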
# Myeloid diff MLP: myeloid differentiation induction; ER-HoxA9 myeloid progenitors, lysozyme-GFP differentiation, flow cytometry; calls only at 10 µM; 1% of 360,000 active;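 active = normalized GFP-positive differentiation at or above the plate's own cutoff, the solvent-only control mean plus 3 SD; inconclusive = no clear call, values can overlap the other calls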;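 note: cells exposed to compound for four days before flow analysis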
# ATG4B inh: blocks human ATG4B protease cleavage of LC3 substrate; ATG4B cleavage of LC3-PLA2, NBD-HPC fluorescence, 1 h; 0.51% of 340,000 active; inhibition, % at 8.33 µM; in the data active = inhibition above about 40%
# Target sequence (Q9Y4P1 whole entry, looked up): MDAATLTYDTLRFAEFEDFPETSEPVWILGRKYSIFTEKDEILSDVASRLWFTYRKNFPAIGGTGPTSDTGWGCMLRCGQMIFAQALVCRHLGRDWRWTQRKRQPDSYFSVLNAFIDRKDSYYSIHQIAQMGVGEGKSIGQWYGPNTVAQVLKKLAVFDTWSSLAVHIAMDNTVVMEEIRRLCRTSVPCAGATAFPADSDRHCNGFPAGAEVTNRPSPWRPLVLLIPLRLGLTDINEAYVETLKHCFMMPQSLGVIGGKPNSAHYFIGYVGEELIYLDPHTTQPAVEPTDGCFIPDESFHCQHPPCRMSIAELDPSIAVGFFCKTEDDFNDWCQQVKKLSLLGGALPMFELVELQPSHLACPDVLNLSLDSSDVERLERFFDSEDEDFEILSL
# * marks the source's active call; other numbers are inactive results; i = inactive; u = inconclusive; x = not tested or not shown; + = active, no number; ! = not active in a repeat.
SMILES,NRP1-CendR mod,Granule exo inh,Arrestin-AP2 inh,ABCB6 inh 2,Myeloid diff MLP,ATG4B inh
Nc1ccccc1N=Cc1ccc(-c2cccc(Cl)c2)o1,0,96*,1,103,i,0
COc1ccc(NC(=O)CN(C)C(=O)C(C)N2C(=O)c3ccccc3C2=O)cc1 (centres undefined),3,1,7,100,i,-7
COc1ccc(/C=N/NC(=O)c2cccc(NC(=O)c3ccc(Cl)cc3)c2)c(OC)c1,-6,6,5,100,+,-21
COC(=O)CCCC1=CC2=CC(=O)C(C)(OC(=O)c3cccs3)C(=O)C2=CN1Cc1ccccc1 (centres undefined),5,-4,6,93,i,-1
CC[C@@H](C)[C@H](CN[C@H](CNC)C(C)C)NC[C@@H](C)c1ccc(CC(C)C)cc1,7,3,3,98,+,7
Cc1ccnc2nc(C(=O)OCC(=O)c3ccc(Cl)cc3)nn12,-8,3,23,99,i,-3
COc1cccc(NC(=S)N2CCN(c3ccccn3)CC2)c1,-9,-2,1,102,i,3
COc1cc(-c2cc(=O)c3ccc(O)cc3o2)cc(OC)c1OC,4,-3,x,109,i,x
COc1ccc(CCN2C(=O)C3CC(C)=C(C)CC3C2=O)cc1OC (centres undefined),-8,0,-1,97,i,-7
N#C/C(=C\c1ccc(N2CCOCC2)o1)c1nc2ccccc2[nH]1,141,0,27,105,+,-33
COCCn1c(-c2ccc(OC)cc2)cnc1SCC(=O)Nc1cccc2ccccc12,26*,-6,-33,92,i,2
CCN(C[C@H]1N[C@@](Cc2ccccc2)(C(=O)OC)[C@H]2C(=O)N(Cc3ccccc3)C(=O)[C@@H]12)C(=O)Nc1ccc(C)cc1,-16,0,32,90,i,-15
COc1ccc(CCn2c(C)cc(C(=O)CCl)c2C)cc1OC,-10,1,10,105,i,-1
Oc1c(C=Nc2ccccc2)sc(=S)n1Cc1ccccc1,-25,11,-7,110,+,28
CC(C)(C)n1ncc2c(=O)n(CC(=O)NCc3ccc(F)cc3)cnc21,18,1,-4,99,+,8
CCCCNC(=O)/C=C1\Sc2ccccc2NC1=O,-7,-1,1,100,i,-6
Cc1cccc(C(=O)NC2CCN(C(=O)NCc3ccccc3)CC2)c1,-4,1,-1,76,i,-11
CC1CCN(C(=O)CSc2nncn2C)CC1,48*,14,-4,100,i,0
O=C(Nc1ccc(N2CCN(c3ccccc3)CC2)c(F)c1)C1CC1,4,4,39,96,i,0
CN(C)c1nc(SCC(=O)Nc2ccccc2)nc(N2CCOCC2)n1,-6,1,5,95,i,-4
CC(C)C[C@H]1CN=C(N(C)C)N1CC1CCCC1,8,3,10,95,i,-4
CCOC(=O)c1c2c3c(cccc3[nH]c1=O)C(=O)c1ccccc1-2,-7,-2,45,107,i,4
CCOc1ccc(NC(=O)CN(C)C(=O)C2CC(=O)N(CCc3ccccc3)C2)cc1OCC (centres undefined),20,2,9,96,i,-3
CCOC(=O)c1c(C)n(C)c2ccc(OCC(O)CN3C(=O)c4ccccc4S3(=O)=O)cc12 (centres undefined),-2,-1,0,35*,i,-6
Cc1nc(C)c(C(=O)OCC(=O)Nc2ccccc2SCC#N)s1,-22,1,-7,272,+,-5
SMILES,NRP1-CendR mod,Granule exo inh,Arrestin-AP2 inh,ABCB6 inh 2,Myeloid diff MLP,ATG4B inh
COc1ccc(C(O)c2nc(-c3cnn(C)c3)cs2)cc1 (centres undefined),12,4,x,95,i,x
CCOC(=O)c1c(/N=C/c2ccc(OC)cc2O)sc2c1CCN(C)C2,-20,8,40,97,i,0
COCCOc1cc(N)c(Cl)cc1Cl,3,-1,50,90,i,5
CCCN1CCC(=O)N([C@H](CSc2ccc(Br)cc2)Cc2ccccc2)CC1,23,-17,14,100,+,4
CCc1nnc(NS(=O)(=O)c2ccc(NC(=S)NC(=O)/C=C/c3ccc(C(C)C)cc3)cc2)s1,-113,90*,-9,97,i,33
Nc1nc2ccc(Cl)cc2cc1C(=O)NCc1ccc(Oc2ccccc2)cc1,-22,3,x,91,i,x
CCC(C)NC(=O)Cn1ccc2cc(S(=O)(=O)N3CCCCCC3)ccc21 (centres undefined),5,-2,-14,93,i,-1
CCN(CC)c1ccc2cc(-c3nnc(-c4ccccc4)o3)c(=O)oc2c1,133,-4,-26,329,+,-17
Cc1[nH]nc(N=CC2=C(O)CC(C)(C)CC2=O)c1-c1ccccc1,19*!,-4,-2,95,i,-11
CCNc1c([N+](=O)[O-])ncn1C,32*,0,-9,94,i,1
O=C(CSc1ncnc2c1nnn2Cc1ccccc1)NC1CCCCC1,18,7,0,92,i,-1
CS(=O)(=O)N1CCN(CC2CC3C=CC2C3)CC1 (centres undefined),15,-1,2,99,i,-5
C=CCOC(=O)C(C#N)c1nc2ccccc2nc1N1CCN(c2ccccc2OC)CC1 (centres undefined),4,-1,-9,93,i,-1
CC(=O)N1N=C(c2ccc(NS(=O)(=O)c3ccccc3)cc2)CC1c1ccco1 (centres undefined),6,4,-8,85,u,1
COc1ccc(C(C)=O)cc1CSc1nnc(-c2ccc(Cl)cc2)n1-c1ccccc1,5,73*,13,97,i,-14
COc1ccc(C(=O)O/N=C2\C(=O)N(C)c3ccccc32)cc1,5,66*,35,95,i,-1
CC(C)(C)CC(C)(C)Nc1c(-c2ccc(O)cc2)nc2cnccn12,-4,8,24,100,i,4
COc1ccc(C(=O)C2CCCN(C(=O)c3cccc(N(C)C)c3)C2)cc1OC (centres undefined),25*,-3,-1,102,i,-2
COc1ccccc1N1CCN(C(=O)COc2cccc3ccccc23)CC1,31*,11,41,99,i,-5
CC1CCCC(C)N1C(=O)COC(=O)C1CCN(S(=O)(=O)c2ccc3c(c2)OCCO3)CC1 (centres undefined),-2,2,-5,94,i,-13
CC1(OC(=O)c2cccs2)C(=O)C=C2C=C3CCCN3C=C2C1=O (centres undefined),41*,-5,28,94,i,0

# Screens (PubChem BioAssay)
